≈ marks a conversion by molar mass, not a printed value. Calls of active or inactive are those of the source. The calls are words filed in the database; no cut-off is given here.
Key:
Assay type in all cases: functional
[1] = test system: Pseudomonas aeruginosa; experiment: Antibacterial activity against multidrug/extremely drug-resistant/colistin-susceptible Pseudomonas aeruginosa isolate P259-96918 after 18 hrs by microtiter dilution assay; conditions: isolate P259-96918, 18 h
Outline: (§1)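 Broth microdilution following CLSI guidelines. An overnight culture was adjusted to 0.5 McFarland in saline, then diluted 1:50 in Mueller-Hinton broth. This inoculum was added in equal volume to 2-fold serial dilutions of agent in MHB and incubated 18 h at 37 °C. MIC was the lowest concentration with no visible growth.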

[2] = test system: Pseudomonas aeruginosa; experiment: Antibacterial activity against Pseudomonas aeruginosa PAO1 after 18 hrs by microtiter dilution assay; outline: as §1
[3] = test system: Pseudomonas aeruginosa; experiment: Antibacterial activity against multidrug/extremely drug-resistant/colistin-resistant Pseudomonas aeruginosa isolate 91433 after 18 hrs by microtiter dilution assay; conditions: isolate 91433, 18 h; outline: as §1
[4] = test system: Pseudomonas aeruginosa; experiment: Antibacterial activity against multidrug/extremely drug-resistant/colistin-susceptible Pseudomonas aeruginosa isolate P262-101856 after 18 hrs by microtiter dilution assay; conditions: isolate P262-101856, 18 h; outline: as §1
[5] = test system: Pseudomonas aeruginosa; experiment: Antibacterial activity against multidrug/extremely drug-resistant/colistin-susceptible Pseudomonas aeruginosa isolate 100036 after 18 hrs by microtiter dilution assay; conditions: isolate 100036, 18 h; outline: as §1
[6] = test system: Pseudomonas aeruginosa; experiment: Antibacterial activity against multidrug/extremely drug-resistant/colistin-susceptible Pseudomonas aeruginosa isolate 101885 after 18 hrs by microtiter dilution assay; conditions: isolate 101885, 18 h; outline: as §1
[7] = test system: Pseudomonas aeruginosa; experiment: Antibacterial activity against multidrug/extremely drug-resistant/colistin-susceptible Pseudomonas aeruginosa isolate P264-104354 after 18 hrs by microtiter dilution assay; conditions: isolate P264-104354, 18 h; outline: as §1
[8] = test system: Pseudomonas aeruginosa; experiment: Antibacterial activity against multidrug/extremely drug-resistant/colistin-resistant Pseudomonas aeruginosa isolate 101243 after 18 hrs by microtiter dilution assay; conditions: isolate 101243, 18 h; outline: as §1
[9] = test system: Staphylococcus epidermidis; experiment: Antibacterial activity against methicillin-resistant Staphylococcus epidermidis isolate CAN-ICU 61589 after 18 hrs by microtiter dilution assay; conditions: isolate CAN-ICU 61589, 18 h; outline: as §1
[10] = test system: Escherichia coli; experiment: Antibacterial activity against amikacin-resistant Escherichia coli isolate CAN-ICU 63074 after 18 hrs by microtiter dilution assay; conditions: isolate CAN-ICU 63074, 18 h; outline: as §1
[11] = test system: Escherichia coli; experiment: Antibacterial activity against gentamicin-resistant Escherichia coli isolate CAN-ICU 61714 after 18 hrs by microtiter dilution assay; conditions: isolate CAN-ICU 61714, 18 h; outline: as §1
[12] = test system: Staphylococcus aureus; experiment: Antibacterial activity against methicillin resistant Staphylococcus aureus ATCC 33592 after 18 hrs by microtiter dilution assay; conditions: ATCC 33592, 18 h; outline: as §1
[13] = test system: Enterococcus faecium; experiment: Antibacterial activity against Enterococcus faecium ATCC 27270 after 18 hrs by microtiter dilution assay; conditions: ATCC 27270, 18 h
Outline: (§2)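 Broth microdilution per CLSI. Overnight culture adjusted to 0.5 McFarland in saline, diluted 1:50 in Mueller-Hinton broth, and added to an equal volume of 2-fold serial compound dilutions in MHB. Incubated 18 h at 37 °C. MIC taken as the lowest concentration with no visible growth.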

[14] = test system: Pseudomonas aeruginosa; experiment: Synergistic antibacterial activity against Pseudomonas aeruginosa PAO1 after 18 hrs in presence of rifampicin by checkerboard assay
Outline: (§3)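 Checkerboard in MHB: antibiotic diluted along one axis and adjuvant along the other (10 × 7 matrix). Inoculum was a 1:50 dilution in MHB of a 0.5 McFarland saline suspension; incubated 18 h at 37 °C. Each FIC = concentration in the no-growth well divided by the MIC alone; FIC index = sum of both FICs. ≤0.5 synergy, 0.5–4 no interaction, ≥4 antagonism.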

[15] = test system: Escherichia coli; experiment: Antibacterial activity against gentamicin/tobramycin/ciprofloxacin-resistant Escherichia coli isolate CANWARD-2011 97615 harboring AAC3-2A after 18 hrs by microtiter dilution assay; conditions: isolate CANWARD-2011 97615, 18 h; outline: as §1
[16] = test system: Enterococcus faecalis; experiment: Antibacterial activity against Enterococcus faecalis ATCC 29212 after 18 hrs by microtiter dilution assay; conditions: ATCC 29212, 18 h; outline: as §2
[17] = test system: Escherichia coli; experiment: Antibacterial activity against Escherichia coli ATCC 25922 after 18 hrs by microtiter dilution assay; conditions: ATCC 25922, 18 h; outline: as §1
[18] = test system: Pseudomonas aeruginosa; experiment: Antibacterial activity against Pseudomonas aeruginosa ATCC 27853 after 18 hrs by microtiter dilution assay; conditions: ATCC 27853, 18 h; outline: as §2
[19] = test system: Stenotrophomonas maltophilia; experiment: Antibacterial activity against Stenotrophomonas maltophilia isolate CAN-ICU 62584 after 18 hrs by microtiter dilution assay; conditions: isolate CAN-ICU 62584, 18 h; outline: as §2
[20] = test system: Klebsiella pneumoniae; experiment: Antibacterial activity against Klebsiella pneumoniae ATCC 13883 after 18 hrs by microtiter dilution assay; conditions: ATCC 13883, 18 h; outline: as §2
[21] = test system: Pseudomonas aeruginosa; experiment: Synergistic antibacterial activity against Pseudomonas aeruginosa PAO1 after 18 hrs in presence of minocycline by checkerboard assay; outline: as §3
[22] = test system: Pseudomonas aeruginosa; experiment: Antibacterial activity against gentamicin/tobramycin-resistant Pseudomonas aeruginosa isolate CANWARD-2011 96846 after 18 hrs by microtiter dilution assay; conditions: isolate CANWARD-2011 96846, 18 h; outline: as §1
[23] = test system: Staphylococcus epidermidis; experiment: Antibacterial activity against methicillin-susceptible Staphylococcus epidermidis isolate CANWARD-2008 81388 after 18 hrs by microtiter dilution assay; conditions: isolate CANWARD-2008 81388, 18 h; outline: as §1
[24] = test system: Staphylococcus aureus; experiment: Antibacterial activity against Staphylococcus aureus ATCC 29213 after 18 hrs by microtiter dilution assay; conditions: ATCC 29213, 18 h; outline: as §1
[25] = test system: Acinetobacter baumannii; experiment: Antibacterial activity against Acinetobacter baumannii isolate CAN-ICU 63169 after 18 hrs by microtiter dilution assay; conditions: isolate CAN-ICU 63169, 18 h; outline: as §2
[26] = test system: Streptococcus pneumoniae; experiment: Antibacterial activity against Streptococcus pneumoniae ATCC 49619 after 18 hrs by microtiter dilution assay; conditions: ATCC 49619, 18 h; outline: as §2
[27] = test system: Pseudomonas aeruginosa; experiment: Antibacterial activity against gentamicin-resistant Pseudomonas aeruginosa isolate CAN-ICU 62308 after 18 hrs by microtiter dilution assay; conditions: isolate CAN-ICU 62308, 18 h; outline: as §1

Row | Molecule | MIC [1] | MIC ([2]; PAO1, 18 h) | MIC [3] | MIC [4] | MIC [5] | MIC [6] | MIC [7] | MIC [8] | MIC [9] | MIC [10] | MIC [11] | other results
1 | CC[C@H]1OC(=O)[C@H](C)[C@@H](O[C@H]2C[C@@](C)(OC)[C@@H](O)[C@H](C)O2)[C@H](C)[C@@H](O[C@@H]2O[C@H](C)C[C@H](N(C)C)[C@H]2O)[C@](C)(O)C[C@@H](C)C(=O)[C@H](C)[C@@H](O)[C@]1(C)O [ERYTHROMYCIN] | 256 µg/mL (≈ 349 µM) | 256 µg/mL (≈ 349 µM) | 512 µg/mL (≈ 698 µM) | 1020 µg/mL (≈ 1400 µM) | 256 µg/mL (≈ 349 µM) | 256 µg/mL (≈ 349 µM) | 256 µg/mL (≈ 349 µM) | 1020 µg/mL (≈ 1400 µM) |  |  |  | 
2 | Cc1nnc(SCC2=C(C(=O)O)N3C(=O)[C@@H](NC(=O)Cn4cnnn4)[C@H]3SC2)s1 [CEFAZOLIN] |  |  |  |  |  |  |  |  | > 32 µg/mL | 32 µg/mL (≈ 70.4 µM) | 32 µg/mL (≈ 70.4 µM) | 
3 | CO[C@@H]1[C@@H](OC(N)=O)[C@@H](O)[C@H](Oc2ccc3c(O)c(NC(=O)c4ccc(O)c(CC=C(C)C)c4)c(=O)oc3c2C)OC1(C)C [NOVOBIOCIN] |  | 1020 µg/mL (≈ 1670 µM) |  |  |  |  |  |  |  |  |  | 
4 | O=C(N[C@H](CO)[C@H](O)c1ccc([N+](=O)[O-])cc1)C(Cl)Cl [CHLORAMPHENICOL] | 512 µg/mL (≈ 1580 µM) | 64 µg/mL (≈ 198 µM) | 16 µg/mL (≈ 49.5 µM) | 1020 µg/mL (≈ 3170 µM) | > 512 µg/mL | 512 µg/mL (≈ 1580 µM) | 1020 µg/mL (≈ 3170 µM) | 4 µg/mL (≈ 12.4 µM) |  |  |  | 
5 | Cl.Cl.Cl.Cl.Cl.Cl.Cl.NCCCC[C@H](N)C(=O)N(CCCCCCCCOC1[C@@H](O[C@H]2O[C@H](CO)[C@@H](O)[C@H](N)[C@H]2O)[C@H](N)C[C@H](N)[C@H]1O[C@H]1O[C@H](CN)[C@@H](O)C[C@H]1N)Cc1c2ccccc2c(Cl)c2ccccc12 (single isomer, unassigned) | 512 µg/mL | 128 µg/mL | 8 µg/mL | 128 µg/mL | 512 µg/mL | 64 µg/mL | 256 µg/mL | 32 µg/mL | 8 µg/mL | 128 µg/mL | 32 µg/mL | MIC [12]: 16 µg/mL; MIC [13]: 16 µg/mL; Activity [14]: Active; MIC [15]: 32 µg/mL; MIC [16]: 64 µg/mL; MIC [17]: 16 µg/mL; MIC [18]: > 128 µg/mL; MIC [19]: > 128 µg/mL; MIC [20]: > 128 µg/mL; Activity [21]: Active; MIC [22]: 64 µg/mL; MIC [23]: 8 µg/mL; MIC [24]: 16 µg/mL; MIC [25]: > 128 µg/mL; MIC [26]: 128 µg/mL; MIC [27]: 16 µg/mL
6 | GENTAMICIN |  |  |  |  |  |  |  |  |  |  |  | MIC [2]: 1 µg/mL
7 | Cl.Cl.Cl.Cl.Cl.Cl.Cl.NCCCC[C@H](N)C(=O)N(CCCCO[C@@H]1[C@@H](O[C@H]2O[C@H](CO)[C@@H](O)[C@H](N)[C@H]2O)[C@H](N)C[C@H](N)[C@H]1O[C@H]1O[C@H](CN)[C@@H](O)C[C@H]1N)Cc1c2ccccc2c(Cl)c2ccccc12 | > 512 µg/mL | > 512 µg/mL | 32 µg/mL | > 512 µg/mL | > 512 µg/mL | 256 µg/mL | > 512 µg/mL | 256 µg/mL | 32 µg/mL | 64 µg/mL | 64 µg/mL | MIC [12]: 64 µg/mL; MIC [13]: > 128 µg/mL; Activity [14]: inactive; MIC [15]: 64 µg/mL; MIC [16]: > 128 µg/mL; MIC [17]: 32 µg/mL; MIC [18]: > 128 µg/mL; MIC [19]: > 128 µg/mL; MIC [20]: 128 µg/mL; Activity [21]: inactive; MIC [22]: > 128 µg/mL; MIC [23]: 16 µg/mL; MIC [24]: 64 µg/mL; MIC [25]: > 128 µg/mL; MIC [26]: > 128 µg/mL; MIC [27]: 64 µg/mL
